# Dynein cargo inh – blocks dynein driven cargo transport along microtubules. 3617.4 mouse cells, GR-EGFP nuclear translocation imaging; test concentration mostly 20 µM; stimulated with dexamethasone, 1 µM; stronger effect = lower value. z-score, hits read low. 220,000 compounds, 0.47% hits;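 active = plate z-score of nuclear minus cytoplasmic receptor signal below a set negative limit, without overly bright fluorescence or cell loss, cut at about -3.5 in these data, passing the limit was not always enough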;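 note: z-score of nuclear minus cytoplasmic ring GR-EGFP intensity difference per well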
#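 Buffer or medium: tet-free, stripped-serum medium; reagent: dexamethasone at 1.0 µM final, 30 min; incubation: 48 h induction, 1 h compound, 30 min dex at 37 °C; measured by: formaldehyde fixation, Hoechst nuclear stain, 10x automated fluorescence imaging; read-out: nuclear-to-cytoplasmic GR-EGFP distribution per well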
# HSV augment – increases HSV replication in cells | HSV replication augmentation in cells, fold increase | maximum fold increase | 220,000 compounds, 0.005% hits; in the data active = maximum fold increase above about 1.5; tested in PC3 cells
# b-catenin transl – beta-catenin nuclear translocation modulation | HeLa beta-catenin nuclear translocation, immunofluorescence imaging | 190,000 compounds, 0.3% hits | nuclear translocation activity, % at 5 µM;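 active = nuclear translocation activity above 50% at 5 µM, with a well cell count of 50 or more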;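 note: per-cell ratio of nuclear to cytoplasmic median beta-catenin stain intensity; plate controls were DMSO negative control for no effect and GSK-3 inhibitor IX positive control for full effect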
#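 Assay system: human HeLa cells, native beta-catenin; doses: 5 µM primary, 0.02–20 µM confirmation; incubation: compound treatment 24 h, 37°C, 5% CO2; technique: fluorescence imaging of beta-catenin antibody stain plus DAPI; measure: % activation, nuclear-to-cytoplasmic median beta-catenin signal ratio per cell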
# Lmaj promast – Leishmania major promastigote growth inhibition; inhibition, % at 10 µM; 200,000 compounds, 9% hits; Leishmania major promastigotes, resazurin fluorescence viability; in the data active = inhibition above about 50%;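 note: promastigotes grown with compound for 44 hours at 28 °C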
# MT stabilize HCS – stabilizes microtubules in HeLa cells; HeLa tubulin immunostaining HCS, 24 h; share of cells brighter than vehicle mean+2SD; % tubulin-high responders, % at 10 µM; 200,000 compounds, 0.83% hits;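 active = plate Z-score above 3 for both tubulin-high and condensed-nucleus cell shares, with cell loss under 80%, at 10 µM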;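 note: anti alpha tubulin signal scored within the nucleus-defined area of each cell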
# * marks the source's active call; other numbers are inactive results; i = inactive; nt = not tested or not shown. Shown are actives, neighbours in structure and some others; about 8.9% of the full set was active somewhere.
SMILES,Dynein cargo inh,HSV augment,b-catenin transl,Lmaj promast,MT stabilize HCS
CC(=C1C(=O)c2ccccc2C1=O)N1CCN(C/C=C/c2ccccc2)CC1,2.1,i,-3,83*,1
O=C(CCCCn1c(=O)[nH]c2ccccc2c1=O)N1CCN(c2cccc(C(F)(F)F)c2)CC1,1.9,i,-1,82*,4
CCCCn1c(NS(=O)(=O)c2ccccc2)c(S(=O)(=O)c2ccc(C)cc2)c2nc3ccccc3nc21,0.48,i,-1,51*,5
COc1ccccc1C(=O)Nc1nc2cc3c(cc2s1)OCO3,2.2,i,0,nt,nt
c1ccc(-c2nc(NCc3ccco3)c3ccccc3n2)nc1,-0.53,i,0,100*,2
COc1ccc(S(=O)(=O)Nc2ccccc2C(=O)Nc2nc(-c3ccc(F)cc3)cs2)cc1OC,0.18,i,2,53*,2
CCOC(=O)c1c(C)n(C)c2cc(Br)c(C(=O)OC)cc12,2.9,i,1,1,9
O=C(CSCc1ccccc1Cl)N1CCN(c2ccccn2)CC1,-0.36,i,nt,60*,1
COc1cccc2cc(C(C)N(CCCN3CCOCC3)C(=S)Nc3c(C)cccc3C)oc12 (centres undefined),1.2,i,3,53*,3
CCCCCCn1ccc(=N)cc1,1.7,i,2,2,3
O=C(OCCN1CCOCC1)c1ccc(OCCN2CCOCC2)cc1,0.11,i,nt,-2,1
COC(=O)[C@@]1(Cc2ccc(OC)cc2)[C@H]2c3cc(C(=O)N4CCCC4)n(Cc4ccc(C)o4)c3C[C@H]2CN1C(=O)c1ccccc1,0.0057,i,-2,53*,6
CCOC(=O)c1[nH]c2ccc(OC)cc2c1NC(=S)N1CCN(c2ccccn2)CC1,0.89,i,-1,54*,4
CCOC(=O)COc1cccc2c(=O)n(CC(=O)NCc3ccccc3)ccc12,-0.45,i,56*,nt,nt
CN(Cc1ccccc1)CC(O)COc1ccc(CNCc2cccnc2)cc1 (centres undefined),-0.87,i,1,81*,4
Clc1ccc(-n2ncc3c(NCc4ccccn4)ncnc32)cc1,-0.05,i,3,4,4
O=S(=O)(NCC(c1ccco1)N1CCN(c2ccccc2)CC1)c1ccc(F)cc1 (centres undefined),-0.24,i,-2,6,7
CCCCC(c1nnnn1CC1CCCO1)N1CCN(c2nc3ccccc3s2)CC1 (centres undefined),0.25,i,1,99*,5
O=C(OCC(=O)N1N=C(c2ccc(Cl)cc2)CC1c1ccco1)c1ccco1 (centres undefined),-0.62,i,-4,-2,0
O=C(NC1CCN(Cc2ccccc2)CC1)c1ccc(N2CC3CC(C2)c2cccc(=O)n2C3)c([N+](=O)[O-])c1 (centres undefined),-0.58,i,0,-5,4
Cc1ccc(S(=O)(=O)NCc2ccco2)c(C)c1C,-0.36,i,-4,-9,1
CCCCCCCNC(=O)COc1ccc2c(c1)C(=O)CC(C)(C)O2,0.33,i,nt,2,2
COc1ccc(NC(=O)C2CC(=O)N/C(=N/N=C/c3ccco3)S2)cc1 (centres undefined),1.5,i,0,nt,nt
CC(C)c1cc(C(=O)N/N=C/C=C/c2ccccc2)n[nH]1,0.087,i,-1,38,3
NC(=O)C1CCN(CCC(=O)Nc2ccc(Br)cc2)CC1,-0.9,i,-3,-1,3
SMILES,Dynein cargo inh,HSV augment,b-catenin transl,Lmaj promast,MT stabilize HCS
COc1ccc(NC(=O)Cn2c(=O)n(-c3ccccc3)c(=O)c3oc4ccccc4c32)c(OC)c1,-0.32,i,-1,61*,1
Cc1occc1-c1nc(-c2ccccn2)no1,-0.88,i,-3,-2,2
COc1cccc(/C=N/NC(=O)c2ccc([N+](=O)[O-])cc2Cl)c1O,2.7,i,0,99*,3
Cn1c(C(=O)N2CCC(C(=O)N3CCN(Cc4ccc5c(c4)OCO5)CC3)CC2)cc2sccc21,-0.31,i,-3,8,3
CC(=O)Nc1ccc(S(=O)(=O)NC2=C(N3CCN(c4ccc(F)cc4)CC3)C(=O)c3ccccc3C2=O)cc1,1.3,nt,0,61*,2
COC(=O)c1[nH]c2ccc(C)cc2c1NC(=O)CCN1CCN(C2CCCCC2)CC1,2.4,i,0,11,3
O=C(NN=C1CCCCCCC1)c1ccccn1,0.24,i,-2,-5,4
O=C(C1=C[C@@H](c2ccc(C(F)(F)F)cc2)C[C@@H](OCc2ccc(CO)cc2)O1)N1CCN(Cc2ccc3c(c2)OCO3)CC1,2.8,i,1,56*,3
O=c1[nH]c(-c2ccc(Cl)cc2)cs1,-0.18,i,-3,-5,5
Cn1c2[n+](c3ccc(Cl)cc3c1=O)Cc1ccccc1-2,-0.23,i,0,nt,nt
CC(CCc1ccccc1)NCC(O)c1ccc(O)c(C(N)=O)c1 (centres undefined),-0.1,i,1,84*,3

# From PubChem BioAssay
